Screens deposited in PubChem by several laboratories.
INS promoter inh = TRM-6 insulin promoter activity inhibition; TRM-6 cells (human fetal islet line), insulin promoter-eGFP reporter, imaging; reporter expression induced with tamoxifen; inhibition, % at 2 µM; 130,000 tested, 0.9% active; AID 1273;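 active means inhibition above the mean plus 3 SD, with well images judged a real hit on visual review, cut at about 60% in these data, passing the limit was not always enough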
Measles CPE = protection of cells from measles virus; protection (pct of control), % at 4 µM; 140,000 tested, 1.5% active; Measles virus-infected cells, CPE protection, absorbance; AID 841; in the data active means protection mostly above about 24%, no sharp cut-off; inactive means mostly below about 26%
MDM2 E3 inh = Mdm2 E3 ligase (human) inhibition; cell-based MDM2 ubiquitination luciferase reporter, 2 h; 0 = plate control, 100 = twice control, blank-subtracted; signal enhancement, % at 5 µM; 210,000 tested, 0.11% active; AID 1230;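 active means signal enhancement of 30% or more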;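 further: luminescence tracks abundance of the self-degrading MDM2-luciferase fusion protein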
Target sequence (Q00987 whole entry, looked up, the tested form may be a part): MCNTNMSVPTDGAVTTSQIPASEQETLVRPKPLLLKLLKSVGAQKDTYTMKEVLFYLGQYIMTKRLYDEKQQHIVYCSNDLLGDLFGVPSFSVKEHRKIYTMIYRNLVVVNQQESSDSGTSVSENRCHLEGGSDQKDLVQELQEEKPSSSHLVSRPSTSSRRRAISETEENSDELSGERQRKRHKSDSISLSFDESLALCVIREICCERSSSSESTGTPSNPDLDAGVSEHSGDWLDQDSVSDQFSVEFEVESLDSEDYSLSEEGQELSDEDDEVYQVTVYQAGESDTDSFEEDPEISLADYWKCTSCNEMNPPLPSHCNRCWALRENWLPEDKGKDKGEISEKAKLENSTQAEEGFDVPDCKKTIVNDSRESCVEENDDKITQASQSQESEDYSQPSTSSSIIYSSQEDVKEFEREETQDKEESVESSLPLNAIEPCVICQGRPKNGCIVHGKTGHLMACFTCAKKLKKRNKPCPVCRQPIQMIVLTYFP
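Timing – 2 h compound exposure at 37 °C · Assay system – mammalian cells stably expressing self-ubiquitinating, self-degrading MDM2 E3–luciferase fusion · Amount – 2000 cells seeded into each well · Measure – % luminescence enhancement versus blank-corrected plate control mean · Measured by – SteadyLite luminescence, 15 min reagent step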
RAM inhibit = inhibitors of the yeast RAM network; S. cerevisiae dse1pr::URA3 reporter, 5-FOA growth OD615, 2 d; analog-sensitive cbk1-as2 kinase mutant strain; inhibition, % at 50 µM; 190,000 tested, 1.8% active;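 active means inhibition above a set limit, 3 SD over mean compound inhibition, cut at about 8.4% in these data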;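 further: 0% = DMSO-only wells with no growth and 100% = 10 µM 1-NA-PP1 full growth; inhibition rescues growth on 5-FOA so higher OD means more RAM inhibition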
Yeast life ext = yeast lifespan extension | 130,000 tested, 0.68% active | AID 775 | S. cerevisiae growth with nicotinamide, OD615; deaD strain in restrictive glucose medium | inhibition of the nicotinamide effect, % at 10 µM;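 active means inhibition above a set limit, placed 3 SD over the median of all compounds, cut at about 26% in these data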;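 further: 0% = nicotinamide-treated wells and 100% = cells grown without nicotinamide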
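assay system = DeaD-strain S. cerevisiae | buffer or medium = restrictive glucose medium | reagent = 1.5 mM nicotinamide | compound = 10 µM single point, 0.25% DMSO | incubation = 48 h compound exposure at 30 °C, humidified | signal = OD615 measurement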
BB579 growth dn = reduces growth of yeast BB579 in restrictive medium; S. cerevisiae BB579 growth, OD615, 48 h; inhibition, % at 10 µM; 140,000 tested, 0.51% active; AID 804;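 active means inhibition above a set limit, 3 SD over the mean compound inhibition, cut at about 44% in these data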
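Test system: S. cerevisiae DeaD strain BB579 yeast; Medium: restrictive CSMM-D medium; Compound: one dose, 10 µM compound with 0.25% DMSO; Incubation: 4 h cell preincubation, 48 h compound exposure, 30 °C humidified; Signal: OD at 615 nm; Benchmarks: amphotericin B at 10 µg/mL as positive control.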
* marks the source's active call; other numbers are inactive results; / = no result shown. Shown are actives, neighbours in structure and some others; about 4% of the full set was active somewhere.

SMILES	INS promoter inh	Measles CPE	MDM2 E3 inh	RAM inhibit	Yeast life ext	BB579 growth dn
Nc1ccc(Cc2nc3c(ccc4ccccc43)[nH]2)cc1	27	58*	2	0	-20	-54
Cc1cccc(N=C2Sc3nc4c(C)c(C)ccc4cc3CN2CCN2CCOCC2)c1	/	31*	7	1	-13	99*
CN(C)c1nc(=NCc2ccco2)ss1	/	/	37*	/	/	/
O=C(Nc1ccc(C2=NCCN2)cc1)c1ccc(Cl)c(C(=O)Nc2ccc(C3=NCCN3)cc2)c1	/	/	-7	/	/	/
CCC(SC1=N/C(=C/c2ccccc2OC)C(=O)N1c1ccccc1)C(=O)Nc1cc(C)on1 (stereo not drawn)	/	5	-1	6	-5	-32
CC1(C)CC(=O)C(=Cc2cn(CCC#N)nc2-c2ccc(Cl)cc2)C(=O)C1	/	37	5	3	39*	-51
N#CC(C#N)=CC1=C2OC(c3ccccc3)=CC(c3ccccc3)=C2CCC1	-7	15	-23	10*	0	-61
NS(=O)(=O)c1ccc(NC(=O)CSc2nnc(COc3ccccc3Cl)n2C2CC2)cc1	65	4	/	9.5*	-5	-46
COCc1nnc(SCC(=O)Nc2cccc(Cl)c2C)n1-c1ccccc1	/	5	0	0	-2	-19
Cc1cccc(-c2nsc(SCC(=O)Nc3ccc4c(c3)OCO4)n2)c1	/	11	-1	4	1	-20
O=C1c2ccccc2-c2ncnc3cccc1c23	-40	/	/	/	/	/
Cc1nnc2c(Oc3ccccc3)nc3ccccc3n12	-131	5	-1	6	-27	-3
COc1cccc(C(=O)NC2CCCC2)c1	/	/	-22	2	/	/
COC(=O)c1cccc(NC(=O)CN2CCN(Cc3ccccc3)CC2)c1	-14	12	-20	-1	-10	-23
Cc1cccc(Cn2cc(/C=C/[N+](=O)[O-])c3ccccc32)c1	25	3	-2	11*	25	-32
Cc1ccc(CN2CCN(Cc3cccc4nccnc34)CC2CCO)cc1 (stereo not drawn)	/	/	-15	/	/	/
O=C(COC(=O)c1cc([N+](=O)[O-])ccc1NCCO)c1ccc(Cl)cc1	/	13	-9	1	-7	-27
CCCOc1ccc(N2C(=O)CC(N(CCc3ccc(OC)c(OC)c3)C(=O)c3ccccc3)C2=O)cc1 (stereo not drawn)	/	/	-2	/	/	/
Cn1ncc([N+](=O)[O-])c1C(=O)N/N=C/c1ccc(F)cc1	-27	18	-10	1	7	-26
CCc1ccccc1NC(=O)c1ccc(NS(C)(=O)=O)cc1	/	/	-5	0	/	/
CCOc1ccc2c(c1)-c1c(ssc1=S)C(C)(C)N2C	-50	5	-17	8.8*	39*	-9
Cc1cc(C)c(C(=O)C2OC(=O)C(C)(C)C(=O)C2(C)C)c(C)c1 (stereo not drawn)	/	7	-10	-1	2	12
O=C1CCCN2N=C(SCC(=O)N3CCCCC3)SC2=N1	/	/	-6	/	/	/
CCCn1nc(NC(=O)c2ccco2)c2cc3cc(C)ccc3nc21	/	/	-9	/	/	/
CCN1C(=O)C(CC(=O)NC2CCCCC2)N(CC)C1=O (stereo not drawn)	-9	50*	-9	2	-14	-10
SMILES	INS promoter inh	Measles CPE	MDM2 E3 inh	RAM inhibit	Yeast life ext	BB579 growth dn
CCOCCCNC(=O)c1ccc(OC)cc1	-36	27	-18	0	-10	-7
COc1ccc(C(O)C(CN2CCOCC2)c2ccccc2)cc1F (stereo not drawn)	34	11	-2	2	-1	-51
CCCCCSc1nc(O)cc(=O)[nH]1	50	9	-19	1	58*	-19
CSc1nc(-c2ccc(Cl)cc2)nn1C(=O)c1ccccc1	79*	10	-5	5	0	-52
N=C1C(c2nc3ccccc3[nH]2)=C(O)CN1c1ccc(CC(=O)O)cc1	57	9	-15	1	-11	-51
CNS(=O)(=O)c1ccc(C)cc1	-29	9	-2	2	-8	-11
COC(=O)COc1cccc(NC(=O)c2cccc(C)c2)c1	42	/	-44	0	/	/
COCCCNc1c2c3c(cccc3[nH]c1=O)C(=O)c1ccccc1-2	/	7	-7	-1	35*	0
Cc1ccc(NC(=O)CCC(=O)OCC(=O)c2ccc(Oc3ccc([N+](=O)[O-])cc3)cc2)cc1C	-49	2	-9	11*	-3	-11
Cn1cccc1C(=O)C(=O)Nc1ccccc1	14	14	-3	0	-14	-21
CCCNC(=O)c1cccc(C(F)(F)F)c1	/	27*	-15	4	-9	10
O=[N+]([O-])c1ccc(Cl)c(S(=O)(=O)N2CCCCCC2)c1	-16	9	11	1	5	57*
Oc1c(Br)cc(Br)cc1C=Nc1ccc2c(c1)OCO2	-3	6	-7	-1	9	97*
COC(=O)[C@H](CC(C)C)NC(=O)NC1CCCc2ccccc21 (stereo partly drawn)	35	5	5	2	-3	-23
O=C(Nc1ccc(N2CCOCC2)cc1)c1ccc2nc(-c3ccco3)c(-c3ccco3)nc2c1	-8	3	-17	7	-19	-27
CC(C)C(=O)Nc1ccc(NC(=O)c2cc3ccccc3o2)cc1	28	4	-5	1	-9	-77
COc1ccccc1N(CN1CCCC1=O)C(=O)c1c(F)cccc1F	/	21	-5	2	103*	-22
O=C(Nc1ccccc1Br)C1CC(=O)N(c2ccc3c4c(cccc24)CC3)C1 (stereo not drawn)	19	6	3	2	-1	-49
CC(C)c1ccc(CN2CC(C(=O)Nc3ccccc3)CC2=O)cc1 (stereo not drawn)	75*	/	-13	2	/	/
O=C(NCc1ccccc1)C1=C[C@H](c2ccc(Br)cc2)C[C@H](OCc2ccc(CO)cc2)O1	/	/	/	11*	/	/
COc1ccc(CC(=O)OCC(=O)N2N=C(c3ccccc3)CC2c2ccc(OC)cc2)cc1 (stereo not drawn)	-143	18	14	8.9*	2	-15
Cc1ccc(S(=O)(=O)NCCSc2nnnn2-c2cc(C)ccc2C)cc1	-110	10	-10	10*	-6	-46
Cn1c(=O)cc(OCC(=O)N2CCC(N3CCCCC3)CC2)c2ccccc21	/	4	-14	0	-4	4
O=C(COc1ccccc1)NCCSCc1ccc(Cl)cc1	11	4	-12	9.9*	-6	-18
CCCN(CCC)c1nc2ccccc2n2c(C)nnc12	-12	44*	13	0	-6	-17
COc1ccc(NC(=O)c2ccc(-n3nc(C)cc3C)cc2)cc1OC	-11	49*	-10	0	-12	-5
